# Experimental data taken from ChEMBL document CHEMBL3272173, “Synthesis and biological activity of peptide antagonists of luliberin (luteinizing hormone-releasing hormone)” (J Med Chem, 1979).
# Peptide text beside a SMILES is read from it. * marks the point of attachment. Cbz = O=C(OCc1ccccc1)*; Bn = c1ccc(C*)cc1
# Legend:
# Rattus norvegicus [1] = assay: Antiovulatory activity in sc dosed CD rat assessed as blockade of ovulation administered as six doses at 1200, 1230, 1300, 1350, 1400 and 1450 hrs during proestrus stage measured during estrus stage by dissecting microscopic analysis; format: functional
# Procedure, shortened: (§1)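 Cycling Charles River CD rats were given six subcutaneous injections of analogue in 0.1 mL propylene glycol on the afternoon of proestrus, and controls received vehicle alone. Rats were killed the next morning (estrus). Ovulating animals were scored and ova in the oviducts were counted under a dissecting microscope.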
# [2] = target: T1, Gonadotropin-releasing hormone receptor (Rattus norvegicus) (UniProt P30969); assay: In vitro antagonist activity at GNRHR in CD rat anterior pituitary gland assessed as inhibition of LH-RH-stimulated LH release at compound to LH-RH molar ratio of 4000 after 4 hrs by radioimmunoassay; conditions: concentration not given here
# T1 sequence (whole entry): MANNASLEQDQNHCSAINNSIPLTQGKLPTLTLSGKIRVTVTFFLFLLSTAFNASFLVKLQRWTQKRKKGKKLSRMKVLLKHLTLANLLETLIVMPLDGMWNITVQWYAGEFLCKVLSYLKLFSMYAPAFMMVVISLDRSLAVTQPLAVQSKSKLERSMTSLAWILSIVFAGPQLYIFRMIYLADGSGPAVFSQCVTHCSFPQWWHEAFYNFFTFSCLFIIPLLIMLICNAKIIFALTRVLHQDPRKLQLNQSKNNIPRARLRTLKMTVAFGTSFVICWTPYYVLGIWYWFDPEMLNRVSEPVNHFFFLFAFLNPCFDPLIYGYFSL
# Procedure, shortened: (§2)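 Anterior pituitaries from diestrus CD rats (200-250 g) were dissociated enzymatically (collagenase, hyaluronidase, then Viokase). Cells were cultured 4 days at 1.67 × 10^5 cells/mL in DME with 10% horse serum and 2.5% fetal calf serum, then washed serum-free. Duplicate cultures received LH-RH (2-5 × 10^-10 M) with a single analogue concentration in serum-free DME for 4 h at 37 °C. LH in the medium was measured by RIA and reported as % inhibition of LH-RH-stimulated release.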
# [3] = target: T1, Gonadotropin-releasing hormone receptor (Rattus norvegicus); assay: In vitro antagonist activity at GNRHR in CD rat anterior pituitary gland assessed as ratio of molar concentration of compound to LH-RH for inhibition of LH-RH-stimulated LH release after 4 hrs by radioimmunoassay
# Procedure, shortened: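 Monolayers were cultured 4 days from dissociated anterior pituitary cells of diestrus CD rats. They were exposed in duplicate to LH-RH (2-5 × 10^-10 M) plus multiple analogue concentrations in serum-free DME for 4 h at 37 °C. LH in the medium was measured by radioimmunoassay. The ED50 molar ratio is the analogue:LH-RH molar ratio giving 50% inhibition of LH-RH-stimulated LH release.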
# [4] = target: T1, Gonadotropin-releasing hormone receptor (Rattus norvegicus); assay: In vitro antagonist activity at GNRHR in CD rat anterior pituitary gland assessed as inhibition of LH-RH-stimulated LH release at compound to LH-RH molar ratio of 10 after 4 hrs by radioimmunoassay; conditions: concentration not given here; procedure, shortened: as §2
# Rattus norvegicus [5] = assay: Antiovulatory activity in CD rat assessed as blockade of ovulation at 3 mg, sc administered as six doses at 1200, 1230, 1300, 1350, 1400 and 1450 hrs during proestrus stage measured during estrus stage by dissecting microscopic analysis; format: functional; procedure, shortened: as §1
# Rattus norvegicus [6] = assay: Antiovulatory activity in CD rat assessed as blockade of ovulation at 0.1 mg, sc administered as six doses at 1200, 1230, 1300, 1350, 1400 and 1450 hrs during proestrus stage measured during estrus stage by dissecting microscopic analysis; format: functional; conditions: in the assay text read “at 1 mg” for “at 0.1 mg”; procedure, shortened: as §1
# [7] = Solubility of the compound in water; format: physicochemical
# [8] = target: T1, Gonadotropin-releasing hormone receptor (Rattus norvegicus); assay: In vitro antagonist activity at GNRHR in CD rat anterior pituitary gland assessed as inhibition of LH-RH-stimulated LH release at compound to LH-RH molar ratio of 2800 after 4 hrs by radioimmunoassay; conditions: concentration not given here; procedure, shortened: as §2
# [9] = target: T1, Gonadotropin-releasing hormone receptor (Rattus norvegicus); assay: In vitro antagonist activity at GNRHR in CD rat anterior pituitary gland assessed as inhibition of LH-RH-stimulated LH release at compound to LH-RH molar ratio of 57 after 4 hrs by radioimmunoassay; conditions: concentration not given here; procedure, shortened: as §2
# Rattus norvegicus [10] = assay: Antiovulatory activity in CD rat assessed as blockade of ovulation at 1 mg, sc administered as six doses at 1200, 1230, 1300, 1350, 1400 and 1450 hrs during proestrus stage measured during estrus stage by dissecting microscopic analysis; format: functional; procedure, shortened: as §1
# Rattus norvegicus [11] = assay: Antiovulatory activity in CD rat assessed as blockade of ovulation at 0.3 mg, sc administered as six doses at 1200, 1230, 1300, 1350, 1400 and 1450 hrs during proestrus stage measured during estrus stage by dissecting microscopic analysis; format: functional; procedure, shortened: as §1
# [12] = target: T1, Gonadotropin-releasing hormone receptor (Rattus norvegicus); assay: In vitro antagonist activity at GNRHR in CD rat anterior pituitary gland assessed as inhibition of LH-RH-stimulated LH release at compound to LH-RH molar ratio of 200 after 4 hrs by radioimmunoassay; conditions: concentration not given here; procedure, shortened: as §2
# Rattus norvegicus [13] = assay: Antiovulatory activity in CD rat assessed as blockade of ovulation at 5 mg, sc administered as six doses at 1200, 1230, 1300, 1350, 1400 and 1450 hrs during proestrus stage measured during estrus stage by dissecting microscopic analysis; format: functional; procedure, shortened: as §1
# [14] = target: T1, Gonadotropin-releasing hormone receptor (Rattus norvegicus); assay: In vitro antagonist activity at GNRHR in CD rat anterior pituitary gland assessed as inhibition of LH-RH-stimulated LH release at compound to LH-RH molar ratio of 20 after 4 hrs by radioimmunoassay; conditions: concentration not given here; procedure, shortened: as §2
# [15] = target: T1, Gonadotropin-releasing hormone receptor (Rattus norvegicus); assay: In vitro antagonist activity at GNRHR in CD rat anterior pituitary gland assessed as inhibition of LH-RH-stimulated LH release at compound to LH-RH molar ratio of 28 after 4 hrs by radioimmunoassay; conditions: concentration not given here; procedure, shortened: as §2
# [16] = target: T1, Gonadotropin-releasing hormone receptor (Rattus norvegicus); assay: In vitro antagonist activity at GNRHR in CD rat anterior pituitary gland assessed as inhibition of LH-RH-stimulated LH release at compound to LH-RH molar ratio of 2000 after 4 hrs by radioimmunoassay; conditions: concentration not given here; procedure, shortened: as §2
structure (smiles),measurement,setting,value
CC(C)C[C@H](NC(=O)CNC(=O)[C@H](Cc1ccc(O)cc1)NC(=O)[C@H](CO)NC(=O)[C@H](Cc1c[nH]c2ccccc12)NC(=O)[C@H](CCC(N)=O)NC(=O)OCc1ccccc1)C(=O)N[C@@H](CCCNC(=N)N)C(=O)N1CCC[C@H]1C(=O)NCC(N)=O.Cl (HELM PEPTIDE1{[O=C(OCc1ccccc1)[*:2]].Q.W.S.Y.G.L.R.P.G.[am]}$$$$V2.0),ED50,Rattus norvegicus [1],>1 mg
same,inhibition,[2],33%
CC(C)C[C@H](NC(=O)[C@@H](Cc1ccccc1)NC(=O)[C@H](Cc1ccc(O)cc1)NC(=O)[C@H](CO)NC(=O)[C@H](Cc1c[nH]c2ccccc12)NC(=O)[C@H](COCc1ccccc1)NC(=O)OCc1ccccc1)C(=O)N[C@@H](CCCNC(=N)N)C(=O)N1CCC[C@H]1C(=O)NCC(N)=O.Cl,ED50,[3],1.5 molar ratio
same,inhibition,[4],90%
same,inhibition (INH),Rattus norvegicus [5],40%
same,ED50,Rattus norvegicus [1],>3 mg
CC(C)C[C@H](NC(=O)[C@@H](Cc1c[nH]c2ccccc12)NC(=O)[C@H](Cc1ccc(O)cc1)NC(=O)[C@H](CO)NC(=O)[C@H](Cc1c[nH]c2ccccc12)NC(=O)[C@H](COCc1ccccc1)NC(=O)OC(C)(C)C)C(=O)N[C@@H](CCCNC(=N)N)C(=O)N1CCC[C@H]1C(=O)NCC(N)=O.Cl,inhibition (INH),Rattus norvegicus [6],100%
same,ED50,Rattus norvegicus [1],0.05 mg
same,solubility,[7],1000 µg/mL
CC(C)C[C@H](NC(=O)CNC(=O)[C@H](Cc1ccc(O)cc1)NC(=O)[C@H](CO)NC(=O)[C@H](Cc1c[nH]c2ccccc12)NC(=O)[C@H](COCc1ccccc1)NC(=O)OCc1ccccc1)C(=O)N[C@@H](CCCNC(=N)N)C(=O)N1CCC[C@H]1C(=O)NCC(N)=O.Cl (Cbz-S(Bn)WSYGLRPG-NH2),ED50,[3],100 molar ratio
same,inhibition,[8],100%
same,inhibition (INH),Rattus norvegicus [5],20%
CCNC(=O)[C@@H]1CCCN1C(=O)[C@H](CCCNC(=N)N)NC(=O)[C@H](CC(C)C)NC(=O)[C@@H](Cc1ccccc1)NC(=O)[C@H](Cc1ccc(O)cc1)NC(=O)[C@H](CO)NC(=O)[C@H](Cc1c[nH]c2ccccc12)NC(=O)[C@H](COCc1ccccc1)NC(=O)OC(C)(C)C.Cl,inhibition,[9],91%
same,inhibition (INH),Rattus norvegicus [10],0%
same,ED50,[3],19 molar ratio
same,ED50,Rattus norvegicus [1],>10 mg
CC(C)C[C@H](NC(=O)CNC(=O)[C@H](Cc1ccc(O)cc1)NC(=O)[C@H](CO)NC(=O)[C@H](Cc1c[nH]c2ccccc12)NC(=O)[C@H](Cc1cnc[nH]1)NC(=O)OCc1ccccc1)C(=O)N[C@@H](CCCNC(=N)N)C(=O)N1CCC[C@H]1C(=O)O (HELM PEPTIDE1{[O=C(OCc1ccccc1)[*:2]].H.W.S.Y.G.L.R.P}$$$$V2.0),inhibition,[2],10%
CC(=O)O.CCNC(=O)[C@@H]1CCCN1C(=O)[C@H](CCCNC(=N)N)NC(=O)[C@H](CC(C)C)NC(=O)[C@H](NC(=O)[C@H](Cc1ccc(O)cc1)NC(=O)[C@H](CO)NC(=O)[C@H](Cc1c[nH]c2ccccc12)NC(=O)[C@H](CCC(N)=O)NC(=O)OCc1ccccc1)[C@@H](O)c1ccccc1,inhibition (INH),Rattus norvegicus [11],100%
same,ED50,Rattus norvegicus [1],0.1 mg
CCNC(=O)[C@@H]1CCCN1C(=O)[C@H](CCCNC(=N)N)NC(=O)[C@H](CC(C)C)NC(=O)[C@@H](CCSC)NC(=O)[C@H](Cc1ccc(O)cc1)NC(=O)[C@H](CO)NC(=O)[C@H](Cc1c[nH]c2ccccc12)NC(=O)[C@H](CCC(N)=O)NC(=O)OCc1ccccc1.Cl,inhibition,[12],85%
same,inhibition (INH),Rattus norvegicus [5],60%
same,ED50,Rattus norvegicus [1],3 mg
CC(=O)O.CCNC(=O)[C@@H]1CCCN1C(=O)[C@H](CCCNC(=N)N)NC(=O)[C@H](CC(C)C)NC(=O)[C@@H](Cc1ccccc1)NC(=O)[C@H](Cc1ccc(O)cc1)NC(=O)[C@H](CO)NC(=O)[C@H](Cc1c[nH]c2ccccc12)NC(=O)[C@H](CCC(N)=O)NC(=O)OCc1ccccc1,inhibition (INH),Rattus norvegicus [13],0%
same,ED50,Rattus norvegicus [1],>5 mg
CC(C)C[C@H](NC(=O)CNC(=O)[C@H](Cc1ccc(O)cc1)NC(=O)[C@H](CO)NC(=O)[C@H](Cc1c[nH]c2ccccc12)NC(=O)[C@H](Cc1cnc[nH]1)NC(=O)OCc1ccccc1)C(=O)N[C@@H](CCCNC(=N)N)C(=O)N1CCC[C@H]1C(=O)NCC(=O)O (HELM PEPTIDE1{[O=C(OCc1ccccc1)[*:2]].H.W.S.Y.G.L.R.P.G}$$$$V2.0),inhibition,[2],17%
CCNC(=O)[C@@H]1CCCN1C(=O)[C@H](CCCNC(=N)N)NC(=O)[C@H](CC(C)C)NC(=O)[C@@H](Cc1c[nH]c2ccccc12)NC(=O)[C@H](Cc1ccc(O)cc1)NC(=O)[C@H](CO)NC(=O)[C@H](Cc1c[nH]c2ccccc12)NC(=O)[C@@H](NC(=O)OCc1ccccc1)[C@@H](C)CC.Cl,ED50,[3],1.5 molar ratio
same,inhibition,[14],100%
same,inhibition (INH),Rattus norvegicus [13],0%
same,ED50,Rattus norvegicus [1],>5 mg
CCNC(=O)[C@@H]1CCCN1C(=O)[C@H](CCCNC(=N)N)NC(=O)[C@H](CC(C)C)NC(=O)[C@@H](CC(C)C)NC(=O)[C@H](Cc1ccc(O)cc1)NC(=O)[C@H](CO)NC(=O)[C@H](Cc1c[nH]c2ccccc12)NC(=O)[C@H](CCC(N)=O)NC(=O)OCc1ccccc1.Cl,inhibition (INH),Rattus norvegicus [10],20%
same,ED50,[3],22.3 molar ratio
same,inhibition,[15],60%
same,ED50,Rattus norvegicus [1],>1 mg
CC(=O)O.CCNC(=O)[C@@H]1CCCN1C(=O)[C@H](CCCNC(=N)N)NC(=O)[C@H](CC(C)C)NC(=O)[C@@H](CC(N)=O)NC(=O)[C@H](Cc1ccc(O)cc1)NC(=O)[C@H](CO)NC(=O)[C@H](Cc1c[nH]c2ccccc12)NC(=O)[C@H](CCC(N)=O)NC(=O)OCc1ccccc1,inhibition (INH),Rattus norvegicus [10],20%
same,ED50,[3],300 molar ratio
same,ED50,Rattus norvegicus [1],>1 mg
same,inhibition,[16],100%
CCNC(=O)[C@@H]1CCCN1C(=O)[C@H](CCCNC(=N)N)NC(=O)[C@H](CC(C)C)NC(=O)[C@@H](Cc1ccccc1)NC(=O)[C@H](Cc1ccc(O)cc1)NC(=O)[C@H](CO)NC(=O)[C@H](Cc1c[nH]c2ccccc12)NC(=O)[C@H](COCc1ccccc1)NC(=O)OCc1ccccc1.Cl,ED50,[3],1.3 molar ratio
same,inhibition,[4],93%
same,inhibition (INH),Rattus norvegicus [13],80%
same,ED50,Rattus norvegicus [1],2.5 mg
CC(=O)O.CCNC(=O)[C@@H]1CCCN1C(=O)[C@H](CCCNC(=N)N)NC(=O)[C@H](CC(C)C)NC(=O)[C@H]1CCCN1C(=O)[C@H](Cc1ccc(O)cc1)NC(=O)[C@H](CO)NC(=O)[C@H](Cc1c[nH]c2ccccc12)NC(=O)[C@H](CCC(N)=O)NC(=O)OCc1ccccc1,inhibition,[12],74%
same,inhibition (INH),Rattus norvegicus [5],100%
same,ED50,Rattus norvegicus [1],1 mg
CC(=O)O.CCNC(=O)[C@@H]1CCCN1C(=O)[C@H](CCCNC(=N)N)NC(=O)[C@H](CC(C)C)NC(=O)[C@@H](CCC(N)=O)NC(=O)[C@H](Cc1ccc(O)cc1)NC(=O)[C@H](CO)NC(=O)[C@H](Cc1c[nH]c2ccccc12)NC(=O)[C@H](CCC(N)=O)NC(=O)OCc1ccccc1,inhibition (INH),Rattus norvegicus [10],20%
same,inhibition,[15],77%
same,ED50,Rattus norvegicus [1],>1 mg
